Here are results for 30 molecules from ChEMBL document CHEMBL4334481, “First Nondiscriminating Translocator Protein Ligands Produced from a Carbazole Scaffold” (J Med Chem, 2019).

Activity calls are given as the source filed them. The calls are words filed in the database; no cut-off is given here.

For test [1], the target named is T1, Translocator protein (Homo sapiens, UniProt P30536). The experiment in a line: Displacement of [3H]PK11195 from wild-type human TSPO expressed in HEK293 cell membranes after 90 mins by scintillation counting method.
The species entered for test [2] is Homo sapiens. In words: Selectivity ratio of ki for human TSPO A147T mutant expressed in HEK293 cell membranes to ki for human TSPO expressed in HEK293 cell membranes. Type of test: cell-based. A digest of the protocol: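 Membranes from stably transfected HEK293 cells (PBS/0.04% EDTA detachment, homogenised in Tris-HCl, washed by 48000 g spins), 20 µg protein/well for WT or 10 µg/well for A147T, incubated with 10 nM [3H]PK 11195 and competitor at log-spaced 3.1 nM–10 µM, 90 min, 4 °C.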

Test [3] concerns the target T1, Translocator protein. The experiment in a line: Binding affinity to wild-type human TSPO expressed in HEK293 cells assessed as inhibition of cell viability at 100 uM incubated for 48 hrs by CellTiter Blue assay relative to control. Type of test: cell-based. A digest of the protocol: (§1)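 Stably transfected WT or A147T TSPO HEK293 cells, 8.75 x 10^3/well on poly-L-lysine (100 µg/mL) plates for 24 h, then 100 µM ligand for 48 h. CellTiter Blue (resazurin) added for 4 h at 37 °C; fluorescence 530 ex/590 em; normalised to vehicle-treated cells; three independent experiments; two-way ANOVA with Dunnett's test.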
(Alamar Blue is a resazurin reagent that responds to reducing activity.)

The subject of test [4] is Translocator protein (Homo sapiens), P30536 [UNDEFINED MUTATION]. In words: Binding affinity to human TSPO A147T mutant expressed in HEK293 cells assessed as inhibition of cell viability at 100 uM incubated for 48 hrs by CellTiter Blue assay relative to control. The class given is cell-based. An outline of the steps: as §1
Test [5] deals with T1, Translocator protein. In words: Binding affinity to wild-type human TSPO expressed in HEK293 cells assessed as inhibition of cell proliferation at 100 uM incubated for 48 hrs by Brdu incorporation-based ELISA relative to control. An outline of the steps:
(§2)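 Stably transfected WT or A147T TSPO HEK293 cells, 8.75 x 10^3/well on poly-L-lysine-coated plates for 24 h, then 100 µM ligand for 48 h. BrdU added 4 h at 37 °C, BrdU incorporation ELISA stopped with 1 M sulfuric acid, absorbance 450 nm; normalised to vehicle-treated controls; n ≥ 3; two-way ANOVA with Dunnett's test.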
A general note: An ELISA detects its analyte on a solid surface through an enzyme-linked reagent.

Test [6] concerns Translocator protein (Homo sapiens), P30536 [UNDEFINED MUTATION]. In words: Binding affinity to human TSPO A147T mutant expressed in HEK293 cells assessed as inhibition of cell proliferation at 100 uM incubated for 48 hrs by Brdu incorporation-based ELISA relative to control. An outline of the steps: as §2
For test [7], the target named is Translocator protein (Rattus norvegicus) (UniProt P16257). In words: Binding affinity to TSPO in rat C6 glioma cells assessed as steroidogenic activity by measuring increase in pregnenolone level after 2 hrs by ELISA. The class given is cell-based. An outline of the steps:
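C6 glioma cells plated at 1 x 10^5/well, after 24 h washed twice with ELISA buffer (HEPES-NaOH pH 7.4, 0.1% BSA, glucose, salts), then ligand 100 µM for 2 h in buffer containing trilostane 25 µM and SU10603 10 µM; vehicle 0.1% DMSO. Buffer collected, spun 1500 g, pregnenolone quantified by ELISA; n ≥ 3; one-way ANOVA with Dunnett's test.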

The target in test [8] is T1, Translocator protein. In words: Displacement of [3H]PK11195 from wild-type human TSPO expressed in HEK293 cells after 90 mins by scintillation counting method. Type of test: cell-based. (In general: Displacement assays read how much labelled ligand stays bound in the presence of the test substance.)
For test [9], the target named is T1, Translocator protein. In words: Displacement of [3H]PK11195 from human TSPO A147T mutant expressed in HEK293 cells after 90 mins by scintillation counting method. Type of test: cell-based.
The species named for test [10] is Homo sapiens. In words: Selectivity ratio of ki for human TSPO A147T mutant expressed in HEK293 cells to ki for human TSPO expressed in HEK293 cells. The class given is cell-based.
In test [11] the target is T1, Translocator protein. The experiment in a line: Positive allosteric modulation of wild-type human TSPO expressed in HEK293 cells assessed as potentiation of PK11195-induced reduction in cell proliferation at 100 uM after 48 hrs by Brdu incorporation-based ELISA. A digest of the protocol: (§3)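 WT or A147T TSPO HEK293 cells (8.75 x 10^3/well, poly-L-lysine plates, 24 h) co-treated with 100 µM PK 11195 plus 100 µM ligand for 48 h; proliferation by BrdU ELISA (4 h BrdU labelling, 450 nm read); compared with PK 11195 alone; n ≥ 3; two-way ANOVA with Dunnett's test.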

The subject of test [12] is Translocator protein (Homo sapiens), P30536 [UNDEFINED MUTATION]. The experiment in a line: Positive allosteric modulation of human TSPO A147T mutant expressed in HEK293 cells assessed as potentiation of PK11195-induced reduction in cell proliferation at 100 uM after 48 hrs by Brdu incorporation-based ELISA. An outline of the steps:
as §3

Test [13] has the same test system. The experiment in a line: Potency index, ratio of PK11195 Ki to compound Ki for human TSPO A147T mutant expressed in HEK293 cell membranes. Type of test: cell-based.
The target of test [14] is T1, Translocator protein. In words: Potency index, ratio of PK11195 Ki to compound Ki for wild-type human TSPO expressed in HEK293 cell membranes. Type of test: cell-based.

Chain of Translocator protein (Homo sapiens), P30536 [UNDEFINED MUTATION] (P30536 whole entry, looked up, stated change not applied): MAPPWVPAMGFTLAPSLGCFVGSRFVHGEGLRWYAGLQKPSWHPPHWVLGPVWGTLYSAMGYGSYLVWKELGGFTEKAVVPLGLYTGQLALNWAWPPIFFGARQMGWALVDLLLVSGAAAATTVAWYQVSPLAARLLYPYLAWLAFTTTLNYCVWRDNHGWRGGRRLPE
T1 sequence (P30536 whole entry): as the sequence (P30536 whole entry, looked up, stated change not applied) above
Chain of Translocator protein (Rattus norvegicus) (P16257 whole entry, looked up): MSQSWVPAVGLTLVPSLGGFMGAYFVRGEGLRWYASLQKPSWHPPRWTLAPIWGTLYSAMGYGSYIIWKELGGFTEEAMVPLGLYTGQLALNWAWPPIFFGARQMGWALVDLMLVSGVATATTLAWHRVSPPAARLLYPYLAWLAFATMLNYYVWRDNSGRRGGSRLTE

With `CCN(Cc1cccc(C(F)(F)F)c1)C(=O)Cn1c2ccccc2c2ccccc21`, on Translocator protein [1], the Ki (commonly the equilibrium dissociation constant of an inhibitor or competing ligand from its target) was over 10000 nM.
As to `CCN(CC)C(=O)Cn1c2ccccc2c2ccccc21`, in the test listed under Homo sapiens [2], the Ratio Ki turned out to be 5.9.
Consider `COc1cccc(CN(C)C(=O)Cn2c3ccccc3c3cc(Br)ccc32)c1`, for which, on Translocator protein [1], the Ki was over 10000 nM.
As for `CCN(Cc1ccccc1F)C(=O)Cn1c2ccccc2c2ccccc21`, the affinity on Translocator protein [1] corresponds to a Ki of 184 nM. The Ratio Ki in the test filed under Homo sapiens [2] came to 17.
The matching figures for `CCN(Cc1ccc(OC)cc1)C(=O)Cn1c2ccccc2c2ccccc21`: 4740 nM and over 2.1.
Take `CCN(Cc1cccc(OC)c1)C(=O)Cn1c2ccccc2c2ccccc21`: the Ki at Translocator protein [1] turned out to be 96.1 nM; at Translocator protein [8], 217 nM; on Translocator protein [9], 277 nM. Also, the figures for the Ratio Ki in the test filed under Homo sapiens [2] and in the test listed under Homo sapiens [10] were 1 and 1.2, respectively. Besides, the inhibition result (at Translocator protein [3]; in test [4]; at Translocator protein [5]; in [6]) was “inactive” each time. Moreover, in test [7], the outcome was inactive.
At Translocator protein [1], `COc1cccc(CN(C)C(=O)Cn2c3ccccc3c3cc(-c4ccc(Cl)cc4)ccc32)c1` registered a Ki of 3550 nM. The Ratio Ki in the test filed under Homo sapiens [2] was found to be 0.5.
As to `CCN(Cc1ccccc1)C(=O)Cn1c2ccccc2c2ccccc21`, the affinity at Translocator protein [1] corresponds to a Ki of 70 nM. Besides, the Ratio Ki in the test listed under Homo sapiens [2] is 4.5. Moreover, the inhibition result (on Translocator protein [3]; in test [4]; at Translocator protein [5]; in test [6]) was “inactive” throughout.
On Translocator protein [1], `CCN(Cc1ccncc1)C(=O)Cn1c2ccccc2c2ccccc21` came in with an inhibition constant (Ki) of over 10000 nM.
`CCN(Cc1ccccc1OC)C(=O)Cn1c2ccccc2c2ccccc21` had a Ki on Translocator protein [1] of 1530 nM. The Ratio Ki in the test listed under Homo sapiens [2] turned out to be 1.
In turn, `CN(C)C(=O)Cn1c2ccccc2c2ccccc21` displayed a Ki at Translocator protein [1] of over 10000 nM.
The molecule `CCN(Cc1ccc(F)cc1)C(=O)Cn1c2ccccc2c2ccccc21` had an inhibitory constant (Ki) on Translocator protein [1] of 694 nM. In the test listed under Homo sapiens [2], the Ratio Ki is over 14.4.
At Translocator protein [1], `CCN(Cc1ccc(C(F)(F)F)cc1)C(=O)Cn1c2ccccc2c2ccccc21` returned a Ki of over 10000 nM.
Still for that read-out and setting: in the case of `CCN(Cc1ccccc1C(F)(F)F)C(=O)Cn1c2ccccc2c2ccccc21` it was over 10000 nM.
Same read-out and setting: in the case of `CCN(Cc1cccc(NC(C)=O)c1)C(=O)Cn1c2ccccc2c2ccccc21` it was over 10000 nM.
Take `CC[C@@H](C)N(C)C(=O)c1cc2ccccc2c(-c2ccccc2Cl)n1`: the inhibition (commonly the change of the read-out against control, counted positive when it falls) at Translocator protein [3] came out at 65%; in test [4] it was 68%; at Translocator protein [5], 83%; in test [6], 81%. Also, in test [7], the result was Active.
On Translocator protein [1], `CCN(Cc1ccccc1NC(C)=O)C(=O)Cn1c2ccccc2c2ccccc21` yielded a Ki of 243 nM. Further, the Ratio Ki in the test listed under Homo sapiens [2] is over 41.2.
`COc1cccc(CN(C)C(=O)Cn2c3ccccc3c3cc(-c4ccccc4Cl)ccc32)c1` yielded a Ki on Translocator protein [1] of 231 nM. Further, in the test listed under Homo sapiens [2], the Ratio Ki turned out to be 0.9. Also, the inhibition result (on Translocator protein [3]; in [4]) was “inactive” in each case.
With `COc1cccc(CN(C)C(=O)Cn2c3ccccc3c3cc(-c4ccccc4)ccc32)c1`, the Ki at Translocator protein [1] was determined as 231 nM. In the test listed under Homo sapiens [2], the Ratio Ki came to 0.9. Further, the inhibition entry (on Translocator protein [3]; in [4]; on Translocator protein [5]; in test [6]) was “inactive” throughout. The outcome (at Translocator protein [11]; in test [12]) was Active.
The molecule `CCN(Cc1cccc(OC)c1)C(=O)Cn1c2ccccc2c2cc(Br)ccc21` came in with an inhibition constant (Ki) at Translocator protein [1] of 469 nM. The Ratio Ki in the test listed under Homo sapiens [2] is 1. In addition, the inhibition entry (on Translocator protein [3]; in [4]; at Translocator protein [5]; in test [6]) was “inactive” each time.
With `COc1ccc(-c2ccc3c(c2)c2ccccc2n3CC(=O)N(C)Cc2cccc(OC)c2)cc1`, the inhibition constant Ki at Translocator protein [1] stood at 6.6 nM; on Translocator protein [8], 3.2 nM; at Translocator protein [9] it was 23.2 nM. The Ratio Ki in the test listed under Homo sapiens [2] is 3.8; in test [13] it was 1.1; on Translocator protein [14] it was 3.4; in the test listed under Homo sapiens [10] it was 7.3. In addition, the inhibition entry (on Translocator protein [3]; in test [4]; on Translocator protein [5]; in test [6]) was “inactive” in each case. Moreover, the result in test [7] was inactive.
At Translocator protein [1], `CCN(Cc1cccnc1)C(=O)Cn1c2ccccc2c2ccccc21` displayed a Ki of over 10000 nM.
With `CCN(Cc1cccc(F)c1)C(=O)Cn1c2ccccc2c2ccccc21`, the affinity on Translocator protein [1] corresponds to a Ki of 563 nM. Further, the Ratio Ki in the test listed under Homo sapiens [2] was over 17.8.
In the same order, the values of `COc1cccc(CN(C)C(=O)Cn2c3ccccc3c3cc(-c4cccc(Cl)c4)ccc32)c1` are 201 nM and 3.2.
Regarding `O=C(Cn1c2ccccc2c2ccccc21)NCc1ccccc1`, the Ki at Translocator protein [1] was over 10000 nM.
The same measure, in the same setting: in the case of `CCN(Cc1ccc(NC(C)=O)cc1)C(=O)Cn1c2ccccc2c2ccccc21` it was over 10000 nM; in that of `CCN(Cc1ccccn1)C(=O)Cn1c2ccccc2c2ccccc21`, over 10000 nM.
The molecule `CN(Cc1ccccc1)C(=O)Cn1c2ccccc2c2ccccc21` gave an inhibition constant (Ki) at Translocator protein [1] of 53 nM. The Ratio Ki in the test listed under Homo sapiens [2] was 2.5. Also, the inhibition result (on Translocator protein [3]; in [4]; at Translocator protein [5]; in test [6]) was “inactive” each time.
For the molecule `CCN(Cc1cccc(OC)c1)C(=O)Cn1c2ccccc2c2cc(-c3ccccc3)ccc21`, at Translocator protein [1], the Ki came to 385 nM. In the test listed under Homo sapiens [2], the Ratio Ki was 1.1. In addition, the inhibition result (on Translocator protein [3]; in test [4]; on Translocator protein [5]) was “inactive” throughout. The inhibition result in test [6] was “Active”.
On Translocator protein [1], `CCN(Cc1cccc(OC)c1)C(=O)Cn1c2ccccc2c2cc(-c3ccc(OC)cc3)ccc21` showed a Ki of 447 nM. For the same molecule, the Ratio Ki in the test listed under Homo sapiens [2] was determined as 0.8.
